In brackets after ≈: the same amount, converted by molar mass.
How the values were obtained:
[1] = tested on: Trypanosoma brucei brucei; test: WHO-TDR: Human African Trypanosomiasis (HAT); type: functional, organism-based; conditions: Squib-427
Outline: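 A diverse library of 10,000 compounds from Life Chemicals, filtered for drug-likeness and reactive groups, was screened against bloodstream forms of Trypanosoma brucei Squib 427 strain in a whole-organism assay. Previously published standard procedures were followed, with reference drugs serving as positive controls. Antiparasitic potency is given as IC50.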

[2] = tested on: Onchocerca ochengi; test: (§1) WHO-TDR: Onchocerciasis; type: functional; parameters: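 at 12.5 µM on microfilariae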
Outline: (§2)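 Microfilariae of Onchocerca ochengi or Onchocerca lienalis, animal pathogens standing in for the human parasite, were exposed to compounds in a whole-organism screen. The compounds came from a 10,000-compound diverse Life Chemicals library filtered for drug-likeness and reactive groups. Results are expressed as percent inhibition and IC50.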

[3] = tested on: Leishmania infantum; test: WHO-TDR: Leishmaniasis; type: functional, organism-based, Mus musculus; conditions: Macrophage
Outline: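 A diverse library of 10,000 compounds from Life Chemicals, filtered for drug-likeness and reactive groups, was screened against whole organisms. The targets were intracellular amastigotes of Leishmania infantum MHOM/MA(BE)/67 growing in murine peritoneal macrophages. Previously published standard procedures were followed, with a reference drug as positive control. Antiparasitic potency is given as IC50.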

[4] = tested on: Trypanosoma cruzi; test: WHO-TDR: Chagas disease; type: functional, organism-based, Homo sapiens; conditions: MRC5
Outline: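 Following previously published standard procedures, with a reference drug as positive control, a whole-organism assay was run on Trypanosoma cruzi Tulahuen CL2 beta-galactosidase strain amastigotes inside MRC-5SV2 human lung fibroblast host cells. The 10,000 compounds tested formed a diverse Life Chemicals library filtered for drug-likeness and reactive groups. Results are expressed as IC50 for antiparasitic potency.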

[5] = tested on: Plasmodium falciparum K1; test: WHO-TDR: Malaria; type: functional, organism-based, Homo sapiens; conditions: Erythrocyte
Outline: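 A diverse library of 10,000 compounds from Life Chemicals, filtered for drug-likeness and reactive groups, was screened against the intra-erythrocytic Plasmodium falciparum K1 strain in human red blood cells. Previously published standard procedures were followed, with a reference drug as positive control. Antiplasmodial potency is given as IC50.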

[6] = tested on: Onchocerca ochengi; test: as §1; type: functional; parameters: concentration or dose not given beside the values; outline: as §2; remark: listed apart in the source
[7] = tested on: Schistosoma mansoni; test: WHO-TDR: Schistosomiasis; type: functional; parameters: concentration or dose not given beside the values
Outline: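 In this whole-organism assay, larval and/or adult worms of Schistosoma mansoni (Puerto Rican strain) were exposed to compounds from a diverse Life Chemicals library of 10,000 members. A reference drug served as positive control. Activity is stated as percent inhibition and IC50.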

[8] = WHO-TDR: Cytotoxicity; type: toxicity, cell-based; conditions: human, MRC5 cells

Compound	IC50 [1] [µg/mL]	% Inhibition [2] [%]	IC50 [3] [µg/mL]	IC50 [4] [µg/mL]	IC50 [5] [µg/mL]	% Inhibition [6] [%]	% Inhibition [7] [%]	IC50 [8] [µg/mL]
Cc1ccc(NC(=O)CN2CCC(C(=O)NCCc3c[nH]c4ccccc34)CC2)c(C)c1	> 13	100	> 13	4.92 (≈ 11.4 µM)	> 13	0	0	> 13
O=C(Nc1ccc(F)cc1)Nc1nc(C(=O)N2CCN(c3ccccc3F)CC2)cs1	0.459 (≈ 1.03 µM)	0	> 13.3	4.32 (≈ 9.74 µM)	4.63 (≈ 10.4 µM)	0	0	5.3 (≈ 11.9 µM)
NC(=O)c1cc(-c2ccccc2)sc1NC(=O)c1cc2ccccc2o1	> 10.9	100	> 10.9	> 10.9	> 10.9	0	0	> 10.9
Cc1cc(C(=O)Nc2nc(-c3ccc4c(c3)OCCO4)cs2)n(C)n1	> 10.7	100	> 10.7	> 10.7	> 10.7	0	0	> 10.7
CC1CCN(C(C)CNC(=O)Nc2ccc(F)cc2)CC1 (stereo not drawn)	0.303 (≈ 1.03 µM)	0	> 8.8	> 8.8	3.19 (≈ 10.9 µM)	0	0	> 8.8
CN1CCCc2cc(C(CNC(=O)c3ccc4c(c3)OCO4)N3CCOCC3)ccc21 (stereo not drawn)	> 12.7	100	> 12.7	4.94 (≈ 11.7 µM)	> 12.7	0	0	11.2 (≈ 26.3 µM)
O=C(NCC1CC(=O)N(c2ccc(Cl)cc2)C1)Nc1ccccc1F (stereo not drawn)	> 10.9	100	> 10.9	> 10.9	> 10.9	0	0	> 10.9
Cc1cc(NC(=O)C2(c3ccc(Cl)cc3)CCCC2)n(-c2nc3c(c(=O)[nH]2)CCC3)n1	0.42 (≈ 0.959 µM)	0	> 13.1	0.37 (≈ 0.844 µM)	0.644 (≈ 1.47 µM)	0	56.7	0.338 (≈ 0.772 µM)
O=C(NCc1cccs1)c1cn(Cc2ccccc2)nc1OCc1ccccc1	4.85 (≈ 12 µM)	100	> 12.1	2.09 (≈ 5.18 µM)	6.04 (≈ 15 µM)	0	0	2.72 (≈ 6.74 µM)
COc1ccc(CCNC(=O)Cc2csc(SCc3ccc(C)cc3)n2)cc1OC	> 13.3	100	> 13.3	4.01 (≈ 9.07 µM)	> 13.3	0	0	> 13.3
COc1ccccc1OCC(=O)Nc1nc(CSCc2ccc(F)cc2)cs1	> 12.6	100	> 12.6	> 12.6	> 12.6	0	0	> 12.6
O=C(Cc1csc(NS(=O)(=O)c2ccc(Cl)cc2)n1)Nc1ccc(F)c(F)c1	> 13.3	100	> 13.3	> 13.3	> 13.3	0	0	> 13.3
NC(=O)c1csc(NC(=O)C2(c3ccc(Cl)cc3)CCCC2)n1	3.72 (≈ 10.6 µM)	100	> 10.5	> 10.5	> 10.5	0	0	> 10.5
CN(C1CC1)S(=O)(=O)c1ccc(C(=O)Nc2onc3c2CCCC3)cc1	5.97 (≈ 15.9 µM)	100	> 11.3	3.56 (≈ 9.49 µM)	> 11.3	0	0	> 11.3
Cc1cc(NC(=O)COc2ccc(Cl)cc2)n(-c2nc(C)c(C)c(=O)[nH]2)n1	0.377 (≈ 0.971 µM)	50	> 11.6	0.359 (≈ 0.926 µM)	2.07 (≈ 5.33 µM)	0	0	0.338 (≈ 0.872 µM)
CN1CCN(C(CNC(=O)COc2ccccc2F)c2ccc3c(c2)CCN3C)CC1 (stereo not drawn)	4.14 (≈ 9.71 µM)	0	1.9 (≈ 4.46 µM)	> 12.8	3.56 (≈ 8.35 µM)	0	0	> 12.8
